In BindingDB's records for doi:10.1021/acs.jmedchem.9b00634 (2019):
*1 amine or outer side, *2 acyl side, *3 side chain or, on linkers, in order; H or OH if unused. Where a SMILES comes first, the peptide text is derived from it. The star is where a group is joined. NH(CH2)3O(βDGlc) = OC[C@H]1O[C@@H](OCCCN*)[C@H](O)[C@@H](O)[C@@H]1O; Glutaryl = O=C(CCCC(=O)[*:2])[*:1]

Experiments:
[1] = Binding affinity to GLUT1 in human MDA-MB-231 cells assessed as cytotoxicity by measuring reduction in cell viability measured after 24 hrs by CCK8 assay
[2] = Binding affinity to GLUT1 in human NCI-H460 cells assessed as cytotoxicity by measuring reduction in cell viability measured after 24 hrs by CCK8 assay
[3] = Binding affinity to GLUT1 in human L02 cells assessed as cytotoxicity by measuring reduction in cell viability measured after 24 hrs by CCK8 assay
[4] = Binding affinity to GLUT1 in human PC3 cells assessed as cytotoxicity by measuring reduction in cell viability measured after 24 hrs by CCK8 assay
[5] = Binding affinity to GLUT1 in human HGC27 cells assessed as cytotoxicity by measuring reduction in cell viability measured after 24 hrs by CCK8 assay
[6] = biological target: T1, Solute carrier family 2, facilitated glucose transporter member 1 (Homo sapiens, UniProt P11166); experiment: Binding affinity to GLUT1 in human A549 cells assessed as cytotoxicity by measuring reduction in cell viability measured after 24 hrs by CCK8 assay
T1 sequence (P11166 whole entry): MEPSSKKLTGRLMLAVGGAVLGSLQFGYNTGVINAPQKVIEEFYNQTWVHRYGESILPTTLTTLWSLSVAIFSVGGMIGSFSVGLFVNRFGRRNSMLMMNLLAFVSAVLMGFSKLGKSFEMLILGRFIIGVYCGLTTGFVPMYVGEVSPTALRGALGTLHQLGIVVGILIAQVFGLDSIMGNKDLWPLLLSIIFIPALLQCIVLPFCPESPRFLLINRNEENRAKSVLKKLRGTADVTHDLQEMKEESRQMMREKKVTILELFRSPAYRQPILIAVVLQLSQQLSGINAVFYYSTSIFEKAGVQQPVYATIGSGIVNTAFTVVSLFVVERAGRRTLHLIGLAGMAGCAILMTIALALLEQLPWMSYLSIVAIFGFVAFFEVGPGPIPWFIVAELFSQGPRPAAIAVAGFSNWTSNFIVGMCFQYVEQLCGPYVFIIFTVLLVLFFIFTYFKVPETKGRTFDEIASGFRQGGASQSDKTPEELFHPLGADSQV
How it was run: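 Cells (A549, H460, H1437, PC-3, HGC-27, MDA-MB-231, HEK-293T, L-02) seeded at about 2×10^3/well and grown overnight. Treated 24 h with a peptide concentration series in serum-free medium. Viability by CCK-8; IC50 taken as 50% inhibition versus untreated cells. Average of three experiments, each in triplicate.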

[7] = Binding affinity to GLUT1 in human NCI-H1437 cells assessed as cytotoxicity by measuring reduction in cell viability measured after 24 hrs by CCK8 assay
[8] = Binding affinity to GLUT1 in human A549 cells assessed as cytotoxicity by measuring reduction in cell viability measured after 24 hrs by CCK8 assay

SMILES | IC50 [1] [µM] | IC50 [2] [µM] | IC50 [3] [µM] | IC50 [4] [µM] | IC50 [5] [µM] | IC50 [6] [µM] | IC50 [7] [µM] | IC50 [8] [µM]
CC[C@H](C)[C@H](NC(=O)[C@H](Cc1ccccc1)NC(=O)[C@H](CCCNC(=N)N)NC(=O)[C@H](C)NC(=O)[C@@H](NC(=O)[C@H](CO)NC(=O)[C@H](CCCNC(=N)N)NC(=O)[C@H](CCSC)NC(=O)[C@H](C)NC(=O)[C@H](CCCNC(=N)N)NC(=O)[C@H](Cc1ccccc1)NC(=O)[C@H](Cc1c[nH]c2ccccc12)NC(=O)CNC(=O)[C@H](CCCNC(=N)N)NC(=O)CCCC(=O)NCCCO[C@@H]1O[C@H](CO)[C@@H](O)[C@H](O)[C@H]1O)[C@@H](C)CC)C(=O)N[C@@H](C)C(=O)N[C@@H](CCCNC(=N)N)C(=O)N[C@@H](CCC(=O)O)C(=O)N[C@@H](CCCNC(=N)N)C(=O)N[C@@H](CC(C)C)C(=O)N[C@@H](CCCNC(=N)N)C(=O)N[C@@H](CCC(=O)O)C(=O)N[C@@H](Cc1cnc[nH]1)C(=O)N[C@@H](CC(C)C)C(=O)O ({NH(CH2)3O(βDGlc)-Glutaryl}-RGWFRAMRSIARFIARERLREHL-OH) | 10.1 | 8.5 | 25.9 | 6.9 | 12.6 | 9.6 | – | –
CC[C@H](C)[C@H](NC(=O)[C@H](Cc1ccccc1)NC(=O)[C@H](CCCNC(=N)N)NC(=O)[C@H](C)NC(=O)[C@@H](NC(=O)[C@H](CO)NC(=O)[C@H](CCCNC(=N)N)NC(=O)[C@H](CCSC)NC(=O)[C@H](C)NC(=O)[C@H](CCCNC(=N)N)NC(=O)[C@H](Cc1ccccc1)NC(=O)[C@H](Cc1c[nH]c2ccccc12)NC(=O)CNC(=O)[C@@H](N)CCCNC(=N)N)[C@@H](C)CC)C(=O)N[C@@H](C)C(=O)N[C@@H](CCCNC(=N)N)C(=O)N[C@@H](CCC(=O)O)C(=O)N[C@@H](CCCNC(=N)N)C(=O)N[C@@H](CC(C)C)C(=O)N[C@@H](CCCNC(=N)N)C(=O)N[C@@H](CCC(=O)O)C(=O)N[C@@H](Cc1cnc[nH]1)C(=O)N[C@@H](CC(C)C)C(=O)O (H-RGWFRAMRSIARFIARERLREHL-OH) | 10.5 | 12.9 | 12.6 | 15.6 | 12.5 | – | 16.5 | 14.3
